Experimental data: ChEMBL document CHEMBL3997841, “Continued optimization of the M5 NAM ML375: Discovery of VU6008667, an M5 NAM with high CNS penetration and a desired short half-life in rat for addiction studies” (Bioorg Med Chem Lett, 2017)
In brackets after ≈: the same amount, converted by molar mass.

Tests used:
[1] = Elimination half life in rat by LC-MS/MS analysis; type: ADME; conditions: in vivo, read-out: beta t1/2
[2] = (§1) Fraction unbound in human plasma at 5 uM after 4 hrs by LC-MS/MS based equilibrium dialysis method; type: ADME, cell-free
[3] = (§2) Fraction unbound in rat plasma at 5 uM after 4 hrs by LC-MS/MS based equilibrium dialysis method; type: ADME, cell-free
[4] = Clearance in rat plasma by LC/MS/MS analysis; type: ADME
[5] = target: T1, Muscarinic acetylcholine receptor M5 (Homo sapiens) (UniProt P08912); test: Negative allosteric modulation of human M5 receptor expressed in CHO cells assessed as inhibition of acetyl choline-induced calcium mobilization at 10 uM preincubated for 150 secs followed by acetyl choline addition by Fluo-4-AM dye based fluorescence assay relative to acetyl choline; values are per cent of control
T1 sequence (whole entry): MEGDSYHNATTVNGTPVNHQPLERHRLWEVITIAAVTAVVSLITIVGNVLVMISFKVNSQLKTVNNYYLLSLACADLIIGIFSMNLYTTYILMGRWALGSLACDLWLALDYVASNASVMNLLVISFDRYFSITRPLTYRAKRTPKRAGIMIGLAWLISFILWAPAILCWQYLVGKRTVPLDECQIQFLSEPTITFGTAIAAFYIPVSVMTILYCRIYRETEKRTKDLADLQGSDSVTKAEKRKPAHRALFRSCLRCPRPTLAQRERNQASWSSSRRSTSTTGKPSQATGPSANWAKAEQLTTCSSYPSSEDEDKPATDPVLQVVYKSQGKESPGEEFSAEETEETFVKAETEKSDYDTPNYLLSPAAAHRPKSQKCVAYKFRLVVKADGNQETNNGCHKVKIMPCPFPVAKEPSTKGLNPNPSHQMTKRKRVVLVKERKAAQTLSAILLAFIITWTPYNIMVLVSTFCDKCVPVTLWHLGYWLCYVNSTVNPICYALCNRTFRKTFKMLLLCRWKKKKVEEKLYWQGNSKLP

[6] = target: T2, Muscarinic acetylcholine receptor M5 (Homo sapiens, UniProt P08912); test: Negative allosteric modulation of human M5 receptor expressed in CHO cells assessed as inhibition of acetyl choline-induced calcium mobilization preincubated for 150 secs followed by acetyl choline addition by Fluo-4-AM dye based fluorescence assay; type: functional, cell-based
T2 sequence (P08912 whole entry): T1 sequence (whole entry)
In short: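 Intracellular calcium mobilization in CHO cells stably transfected with human M5 receptor, run in the presence of an ACh EC80 concentration; values are means of at least three independent determinations, each performed in triplicate.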

[7] = Aqueous solubility of the compound; type: physicochemical; conditions: buffer
[8] = Selectivity ratio of IC50 for rat M5 receptor expressed in CHO cells to IC50 for human M5 receptor expressed in CHO cells; type: cell-based
Rattus norvegicus = test: Oral bioavailability in rat at 3 mg/kg by LC-MS/MS analysis; type: ADME, organism-based; conditions: in vivo
[9] = Clearance in rat at 1 mg/kg, iv or 3 mg/kg, po by LC-MS/MS analysis; type: ADME, organism-based; conditions: in vivo
[10] = target: T3, Muscarinic acetylcholine receptor M5 (Rattus norvegicus) (UniProt P08911); test: Negative allosteric modulation of rat M5 receptor expressed in CHO cells assessed as inhibition of acetyl choline-induced calcium mobilization at 10 uM preincubated for 150 secs followed by acetyl choline addition by Fluo-4-AM dye based fluorescence assay relative to acetyl choline; values are per cent of control
T3 sequence (whole entry): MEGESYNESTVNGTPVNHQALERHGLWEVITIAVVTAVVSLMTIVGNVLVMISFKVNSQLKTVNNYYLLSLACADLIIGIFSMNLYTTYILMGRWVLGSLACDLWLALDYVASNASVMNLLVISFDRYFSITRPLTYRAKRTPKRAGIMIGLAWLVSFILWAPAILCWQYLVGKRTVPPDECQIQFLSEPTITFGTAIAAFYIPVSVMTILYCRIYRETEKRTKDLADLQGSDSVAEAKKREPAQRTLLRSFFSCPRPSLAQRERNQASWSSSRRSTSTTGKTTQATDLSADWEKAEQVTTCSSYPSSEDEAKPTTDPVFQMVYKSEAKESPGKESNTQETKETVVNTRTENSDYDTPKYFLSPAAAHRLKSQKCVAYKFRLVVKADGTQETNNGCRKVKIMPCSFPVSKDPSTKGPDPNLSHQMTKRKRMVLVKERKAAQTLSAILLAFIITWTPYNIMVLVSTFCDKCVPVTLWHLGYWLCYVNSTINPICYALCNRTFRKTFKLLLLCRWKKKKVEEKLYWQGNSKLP

[11] = target: T4, Muscarinic acetylcholine receptor M5 (Rattus norvegicus, UniProt P08911); test: Negative allosteric modulation of rat M5 receptor expressed in CHO cells assessed as inhibition of acetyl choline-induced calcium mobilization preincubated for 150 secs followed by acetyl choline addition by Fluo-4-AM dye based fluorescence assay; type: functional, cell-based
T4 sequence (P08911 whole entry): T3 sequence (whole entry)
In short: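 Calcium mobilization assay in CHO cells stably transfected with rat M5 receptor; data are means of at least three independent determinations done in triplicate.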

Plasma [12] = test: as §1; type: ADME, cell-free; conditions: 4 h, 5 µM
Plasma [13] = test: as §2; type: ADME, cell-free; conditions: 4 h, 5 µM
[14] = Volume of distribution at steady state in rat at 1 mg/kg, iv or 3 mg/kg, po by LC-MS/MS analysis; type: ADME, organism-based; conditions: in vivo, read-out: Vdss
Brain = test: Fraction unbound in rat brain at 1 uM after 4 hrs by LC-MS/MS based equilibrium dialysis method; type: ADME, tissue-based

| Structure (SMILES) | half-life [1] | fraction unbound at 4 h, 5 µM [2] | fraction unbound at 4 h, 5 µM [3] | clearance [4] | residual activity [5] | IC50 ([6]; read-out: IC50) | IC50 ([6]; read-out: pIC50 (converted)) | solubility [7] | Ratio IC50 [8] | F (Rattus norvegicus) | clearance [9] | residual activity [10] | IC50 [11] | Fu (Plasma [12]) | Fu (Plasma [13]) | Vd [14] | Fu (Brain) |
| --- | --- | --- | --- | --- | --- | --- | --- | --- | --- | --- | --- | --- | --- | --- | --- | --- | --- |
| CC1CCCN(c2ccc([C@@]34c5ccccc5C(=O)N3CCN4C(=O)c3ccc(F)c(F)c3)cc2)C1 (some centres not stated) | < 30 min | < 0.01 | < 0.01 | > 70 mL/min/kg | 3.6% |  |  |  |  |  |  |  |  |  |  |  |  |
| CCOC(=O)N1CCN(c2ccc([C@@]34c5ccccc5C(=O)N3CCN4C(=O)c3ccc(F)c(F)c3)cc2)CC1 | < 30 min | < 0.01 | < 0.01 | > 70 mL/min/kg | 7.5% |  |  |  |  |  |  |  |  |  |  |  |  |
| O=C(c1ccc(F)c(F)c1)N1CCN2C(=O)c3ccccc3[C@@]12c1ccc(N2CCC[C@H]2c2cccnc2)cc1 | < 30 min | < 0.01 | < 0.01 | > 70 mL/min/kg | 6% | 3.5 µM |  |  |  |  |  |  |  |  |  |  |  |
| O=C(c1ccc(F)c(F)c1)N1CCN2C(=O)c3ccccc3[C@@]12c1ccc(N2CCCC(F)C2)cc1 (some centres not stated) | < 30 min | < 0.01 | < 0.01 | > 70 mL/min/kg | 6.9% | 6.36 µM |  |  |  |  |  |  |  |  |  |  |  |
| O=C(c1ccc(F)c(F)c1)N1CCN2C(=O)c3ccccc3[C@@]12c1ccc(N2CCC(F)CC2)cc1 | < 30 min | < 0.01 | < 0.01 | > 70 mL/min/kg | 13.6% | 4.28 µM |  |  |  |  |  |  |  |  |  |  |  |
| N#CC1CCCN(c2ccc([C@@]34c5ccccc5C(=O)N3CCN4C(=O)c3ccc(F)c(F)c3)cc2)C1 (some centres not stated) | < 30 min | < 0.01 | < 0.01 | > 70 mL/min/kg | 26.3% |  |  |  |  |  |  |  |  |  |  |  |  |
| O=C(c1ccc(F)c(F)c1)N1CCN2C(=O)c3ccccc3[C@@]12c1ccc(N2CC3(C2)CC(F)(F)C3)cc1 | < 30 min | < 0.01 | < 0.01 | > 70 mL/min/kg | 26.2% | > 10 µM |  |  |  |  |  |  |  |  |  |  |  |
| O=C(c1ccc(F)c(F)c1)N1CCN2C(=O)c3ccccc3[C@@]12c1ccc(NC2CCC2)cc1 | < 30 min | < 0.01 | < 0.01 | > 70 mL/min/kg | 25.5% | 6.92 µM | 6.76 µM |  |  |  |  |  |  |  |  |  |  |
| O=C(c1ccc(F)c(F)c1)N1CCN2C(=O)c3ccccc3[C@@]12c1ccc(Cl)cc1 |  |  |  |  | 2.3% |  |  | < 10 µg/mL |  |  |  |  |  |  |  |  |  |
| O=C(c1ccc(F)c(F)c1)N1CCN2C(=O)c3ccccc3[C@@]12c1ccc(N2CCC(C(F)(F)F)CC2)cc1 | < 30 min | < 0.01 | < 0.01 | > 70 mL/min/kg | 3.2% | 3.42 µM |  |  |  |  |  |  |  |  |  |  |  |
| O=C(c1ccc(F)c(F)c1)N1CCN2C(=O)c3ccccc3[C@@]12c1ccc(N2CCCCC2C(F)(F)F)cc1 (some centres not stated) | < 30 min | < 0.01 | < 0.01 | > 70 mL/min/kg | 2.6% | 5.7 µM |  |  |  |  |  |  |  |  |  |  |  |
| CC1Cc2ccccc2N1c1ccc([C@@]23c4ccccc4C(=O)N2CCN3C(=O)c2ccc(F)c(F)c2)cc1 (some centres not stated) | < 30 min | < 0.01 | < 0.01 | > 70 mL/min/kg | 27% | 4.55 µM | 4.47 µM |  |  |  |  |  |  |  |  |  |  |
| O=C(c1ccc(F)c(F)c1)N1CCN2C(=O)c3ccccc3[C@@]12c1ccc(N2CC[C@@H](F)C2)cc1 | < 30 min | < 0.01 | < 0.01 | > 70 mL/min/kg | 3.3% | 3.09 µM | 3.02 µM |  |  |  |  |  |  |  |  |  |  |
| O=C(c1ccc(F)c(F)c1)N1CCN2C(=O)c3ccccc3[C@@]12c1ccc(N2CCCC(F)(F)C2)cc1 | < 30 min | < 0.01 | < 0.01 | > 70 mL/min/kg | 3.1% | 1.46 µM |  | 10000 µg/mL (≈ 19.6 mM) | 2 |  |  |  |  |  |  |  |  |
| CN(c1ccc([C@@]23c4ccccc4C(=O)N2CCN3C(=O)c2ccc(F)c(F)c2)cc1)C1CCC1 | < 30 min | < 0.01 | < 0.01 | > 70 mL/min/kg | 2.6% |  |  | 10000 µg/mL (≈ 21.1 mM) |  |  |  |  |  |  |  |  |  |
| O=C(c1ccc(F)c(F)c1)N1CCN2C(=O)c3ccccc3[C@@]12c1ccc(N2CCC(F)(F)CC2)cc1 | < 30 min | < 0.01 | < 0.01 | > 70 mL/min/kg | 3.1% | 1.82 µM |  | 10000 µg/mL (≈ 19.6 mM) | 2 |  |  |  |  |  |  |  |  |
| O=C(c1ccc(F)c(F)c1)N1CCN2C(=O)c3ccccc3[C@@]12c1ccc(N2CCCCC2)cc1 | < 30 min | < 0.01 | < 0.01 | > 70 mL/min/kg | 10.5% | 6.04 µM |  |  |  |  |  |  |  |  |  |  |  |
| O=C(c1ccc(F)c(F)c1)N1CCN2C(=O)c3ccccc3[C@@]12c1ccc(N2CCc3ccccc3C2)cc1 | < 30 min | < 0.01 | < 0.01 | > 70 mL/min/kg | 20.1% | 8.21 µM | 7.76 µM |  |  |  |  |  |  |  |  |  |  |
| Cc1cc([C@@]23c4ccccc4C(=O)N2CCN3C(=O)c2ccc(F)c(F)c2)ccc1Cl |  |  |  |  |  |  |  |  |  | 17% | 82 mL/min/kg | 2.6% | 1.6 µM | 0.006 | 0.014 | 7.4 L/kg | 0.003 |
